Measured values taken from ChEMBL document CHEMBL4152188, “Design, synthesis and biological evaluation of C(4) substituted monobactams as antibacterial agents against multidrug-resistant Gram-negative bacteria” (Eur J Med Chem, 2018).
In brackets after ≈: the same amount, converted by molar mass.

Tests used:
Format in all cases: functional
Klebsiella pneumoniae [1] = test: Antibacterial activity against KPC-2 producing Klebsiella pneumoniae isolate 209735 after 18 hrs in presence of BPL by CLSI broth microdilution method; settings: isolate 209735, 18 h
Summary of the method: (§1)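 CLSI broth microdilution against clinical isolates (ESBL E. coli, KPC-2 MDR K. pneumoniae, IMP-4 MDR P. aeruginosa; five per species). Iron limitation: Mueller-Hinton broth supplemented with 16 mg/liter 2,2'-bipyridyl to complex iron and induce iron uptake systems. Read-out: MIC.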

Klebsiella pneumoniae [2] = test: Antibacterial activity against KPC-2 producing Klebsiella pneumoniae isolate 212232 after 18 hrs by CLSI broth microdilution method; settings: isolate 212232, 18 h
Klebsiella pneumoniae [3] = test: Antibacterial activity against KPC-2 producing Klebsiella pneumoniae isolate 212423 after 18 hrs by CLSI broth microdilution method; settings: isolate 212423, 18 h
Pseudomonas aeruginosa [4] = test: Antibacterial activity against IMP-4 producing Pseudomonas aeruginosa isolate 207272 after 18 hrs in presence of BPL by CLSI broth microdilution method; settings: isolate 207272, 18 h; summary of the method: as §1
Klebsiella pneumoniae [5] = test: Antibacterial activity against KPC-2 producing Klebsiella pneumoniae isolate 212229 after 18 hrs in presence of BPL by CLSI broth microdilution method; settings: isolate 212229, 18 h; summary of the method: as §1
Escherichia coli [6] = test: Antibacterial activity against extended-spectrum beta-lactamase producing Escherichia coli isolate 208687 after 18 hrs in presence of BPL by CLSI broth microdilution method; settings: isolate 208687, 18 h; summary of the method: as §1
Klebsiella pneumoniae [7] = test: Antibacterial activity against KPC-2 producing Klebsiella pneumoniae isolate 209632 after 18 hrs by CLSI broth microdilution method; settings: isolate 209632, 18 h
Escherichia coli [8] = test: Selectivity index, ratio of MIC for against extended-spectrum beta-lactamase producing Escherichia coli isolate 208687 to MIC for extended-spectrum beta-lactamase producing Escherichia coli isolate 208687 in presence of BPL
Klebsiella pneumoniae [9] = test: Antibacterial activity against KPC-2 producing Klebsiella pneumoniae isolate 212229 after 18 hrs by CLSI broth microdilution method; settings: isolate 212229, 18 h
Escherichia coli [10] = test: Antibacterial activity against extended-spectrum beta-lactamase producing Escherichia coli isolate 106342 after 18 hrs in presence of BPL by CLSI broth microdilution method; settings: isolate 106342, 18 h; summary of the method: as §1
Klebsiella pneumoniae [11] = test: Antibacterial activity against KPC-2 producing Klebsiella pneumoniae isolate 212232 after 18 hrs in presence of BPL by CLSI broth microdilution method; settings: isolate 212232, 18 h; summary of the method: as §1
Pseudomonas aeruginosa [12] = test: Selectivity index, ratio of MIC for against IMP-4 producing Pseudomonas aeruginosa isolate 207272 to MIC for against IMP-4 producing Pseudomonas aeruginosa isolate 207272 in presence of BPL
Pseudomonas aeruginosa [13] = test: Antibacterial activity against IMP-4 producing Pseudomonas aeruginosa isolate 209471 after 18 hrs in presence of BPL by CLSI broth microdilution method; settings: isolate 209471, 18 h; summary of the method: as §1
Klebsiella pneumoniae [14] = test: Selectivity index, ratio of MIC for against KPC-2 producing Klebsiella pneumoniae isolate 209632 to MIC for against KPC-2 producing Klebsiella pneumoniae isolate 209632 in presence of BPL
Pseudomonas aeruginosa [15] = test: Antibacterial activity against IMP-4 producing Pseudomonas aeruginosa isolate 212886 after 18 hrs by CLSI broth microdilution method; settings: isolate 212886, 18 h
Escherichia coli [16] = test: Selectivity index, ratio of MIC for against extended-spectrum beta-lactamase producing Escherichia coli isolate 209285 to MIC for extended-spectrum beta-lactamase producing Escherichia coli isolate 209285 in presence of BPL
Escherichia coli [17] = test: Antibacterial activity against extended-spectrum beta-lactamase producing Escherichia coli isolate 106342 after 18 hrs by CLSI broth microdilution method; settings: isolate 106342, 18 h
Escherichia coli [18] = test: Selectivity index, ratio of MIC for against Escherichia coli isolate 210737 to MIC for Escherichia coli isolate 210737 in presence of BPL
Klebsiella pneumoniae [19] = test: Selectivity index, ratio of MIC for against KPC-2 producing Klebsiella pneumoniae isolate 212232 to MIC for against KPC-2 producing Klebsiella pneumoniae isolate 212232 in presence of BPL
Pseudomonas aeruginosa [20] = test: Antibacterial activity against IMP-4 producing Pseudomonas aeruginosa isolate 212886 after 18 hrs in presence of BPL by CLSI broth microdilution method; settings: isolate 212886, 18 h; summary of the method: as §1
Escherichia coli [21] = test: Antibacterial activity against extended-spectrum beta-lactamase producing Escherichia coli isolate 209285 after 18 hrs in presence of BPL by CLSI broth microdilution method; settings: isolate 209285, 18 h; summary of the method: as §1
Klebsiella pneumoniae [22] = test: Selectivity index, ratio of MIC for against KPC-2 producing Klebsiella pneumoniae isolate 212229 to MIC for against KPC-2 producing Klebsiella pneumoniae isolate 212229 in presence of BPL
Klebsiella pneumoniae [23] = test: Antibacterial activity against KPC-2 producing Klebsiella pneumoniae isolate 209735 after 18 hrs by CLSI broth microdilution method; settings: isolate 209735, 18 h
Escherichia coli [24] = test: Antibacterial activity against Escherichia coli isolate 210737 after 18 hrs by CLSI broth microdilution method; settings: isolate 210737, 18 h
Klebsiella pneumoniae [25] = test: Antibacterial activity against KPC-2 producing Klebsiella pneumoniae isolate 209632 after 18 hrs in presence of BPL by CLSI broth microdilution method; settings: isolate 209632, 18 h; summary of the method: as §1
Pseudomonas aeruginosa [26] = test: Antibacterial activity against IMP-4 producing Pseudomonas aeruginosa isolate 208247 after 18 hrs by CLSI broth microdilution method; settings: isolate 208247, 18 h
Pseudomonas aeruginosa [27] = test: Selectivity index, ratio of MIC for against IMP-4 producing Pseudomonas aeruginosa isolate 212886 to MIC for against IMP-4 producing Pseudomonas aeruginosa isolate 212886 in presence of BPL
Escherichia coli [28] = test: Selectivity index, ratio of MIC for against extended-spectrum beta-lactamase producing Escherichia coli isolate 106342 to MIC for extended-spectrum beta-lactamase producing Escherichia coli isolate 106342 in presence of BPL
Klebsiella pneumoniae [29] = test: Selectivity index, ratio of MIC for against KPC-2 producing Klebsiella pneumoniae isolate 212423 to MIC for against KPC-2 producing Klebsiella pneumoniae isolate 212423 in presence of BPL
Pseudomonas aeruginosa [30] = test: Selectivity index, ratio of MIC for against IMP-4 producing Pseudomonas aeruginosa isolate 209471 to MIC for against IMP-4 producing Pseudomonas aeruginosa isolate 209471 in presence of BPL
Escherichia coli [31] = test: Antibacterial activity against extended-spectrum beta-lactamase producing Escherichia coli isolate 212648 after 18 hrs by CLSI broth microdilution method; settings: isolate 212648, 18 h
Pseudomonas aeruginosa [32] = test: Antibacterial activity against IMP-4 producing Pseudomonas aeruginosa isolate 207272 after 18 hrs by CLSI broth microdilution method; settings: isolate 207272, 18 h
Klebsiella pneumoniae [33] = test: Selectivity index, ratio of MIC for against KPC-2 producing Klebsiella pneumoniae isolate 209735 to MIC for against KPC-2 producing Klebsiella pneumoniae isolate 209735 in presence of BPL
Klebsiella pneumoniae [34] = test: Antibacterial activity against KPC-2 producing Klebsiella pneumoniae isolate 212423 after 18 hrs in presence of BPL by CLSI broth microdilution method; settings: isolate 212423, 18 h; summary of the method: as §1
Escherichia coli [35] = test: Antibacterial activity against Escherichia coli isolate 210737 after 18 hrs in presence of BPL by CLSI broth microdilution method; settings: isolate 210737, 18 h; summary of the method: as §1
Escherichia coli [36] = test: Selectivity index, ratio of MIC for against extended-spectrum beta-lactamase producing Escherichia coli isolate 212648 to MIC for extended-spectrum beta-lactamase producing Escherichia coli isolate 212648 in presence of BPL
Pseudomonas aeruginosa [37] = test: Selectivity index, ratio of MIC for against IMP-4 producing Pseudomonas aeruginosa isolate 208247 to MIC for against IMP-4 producing Pseudomonas aeruginosa isolate 208247 in presence of BPL
Pseudomonas aeruginosa [38] = test: Selectivity index, ratio of MIC for against IMP-4 producing Pseudomonas aeruginosa isolate 209321 to MIC for against IMP-4 producing Pseudomonas aeruginosa isolate 209321 in presence of BPL
Pseudomonas aeruginosa [39] = test: Antibacterial activity against IMP-4 producing Pseudomonas aeruginosa isolate 208247 after 18 hrs in presence of BPL by CLSI broth microdilution method; settings: isolate 208247, 18 h; summary of the method: as §1
Pseudomonas aeruginosa [40] = test: Antibacterial activity against IMP-4 producing Pseudomonas aeruginosa isolate 209321 after 18 hrs in presence of BPL by CLSI broth microdilution method; settings: isolate 209321, 18 h; summary of the method: as §1
Pseudomonas aeruginosa [41] = test: Antibacterial activity against IMP-4 producing Pseudomonas aeruginosa isolate 209321 after 18 hrs by CLSI broth microdilution method; settings: isolate 209321, 18 h
Escherichia coli [42] = test: Antibacterial activity against extended-spectrum beta-lactamase producing Escherichia coli isolate 209285 after 18 hrs by CLSI broth microdilution method; settings: isolate 209285, 18 h
Pseudomonas aeruginosa [43] = test: Antibacterial activity against IMP-4 producing Pseudomonas aeruginosa isolate 209471 after 18 hrs by CLSI broth microdilution method; settings: isolate 209471, 18 h
Escherichia coli [44] = test: Antibacterial activity against extended-spectrum beta-lactamase producing Escherichia coli isolate 212648 after 18 hrs in presence of BPL by CLSI broth microdilution method; settings: isolate 212648, 18 h; summary of the method: as §1
Escherichia coli [45] = test: Antibacterial activity against extended-spectrum beta-lactamase producing Escherichia coli isolate 208687 after 18 hrs by CLSI broth microdilution method; settings: isolate 208687, 18 h

- MIC (Klebsiella pneumoniae [1]): 0.25 µg/mL
- MIC (Klebsiella pneumoniae [2]): 2 µg/mL (≈ 3.19 µM)
- MIC (Klebsiella pneumoniae [3]): 2 µg/mL (≈ 3.19 µM)
- MIC (Pseudomonas aeruginosa [4]): 32 µg/mL
- MIC (Klebsiella pneumoniae [5]): 0.25 µg/mL
- MIC (Escherichia coli [6]): 2 µg/mL
- MIC (Klebsiella pneumoniae [7]): 0.5 µg/mL (≈ 0.798 µM)
- MIC (Klebsiella pneumoniae [9]): 1 µg/mL (≈ 1.6 µM)
- MIC (Escherichia coli [10]): 4 µg/mL
- MIC (Klebsiella pneumoniae [11]): 0.125 µg/mL
- MIC (Pseudomonas aeruginosa [13]): 32 µg/mL
- MIC (Pseudomonas aeruginosa [15]): > 64 µg/mL
- MIC (Escherichia coli [17]): 8 µg/mL (≈ 12.8 µM)
- MIC (Pseudomonas aeruginosa [20]): 32 µg/mL
- MIC (Escherichia coli [21]): 4 µg/mL
- MIC (Klebsiella pneumoniae [23]): 2 µg/mL (≈ 3.19 µM)
- MIC (Escherichia coli [24]): 2 µg/mL (≈ 3.19 µM)
- MIC (Klebsiella pneumoniae [25]): 0.125 µg/mL
- MIC (Pseudomonas aeruginosa [26]): 32 µg/mL (≈ 51.1 µM)
- MIC (Escherichia coli [31]): 8 µg/mL (≈ 12.8 µM)
- MIC (Pseudomonas aeruginosa [32]): 32 µg/mL (≈ 51.1 µM)
- MIC (Klebsiella pneumoniae [34]): 0.5 µg/mL
- MIC (Escherichia coli [35]): 2 µg/mL
- MIC (Pseudomonas aeruginosa [39]): 32 µg/mL
- MIC (Pseudomonas aeruginosa [40]): 32 µg/mL
- MIC (Pseudomonas aeruginosa [41]): 32 µg/mL (≈ 51.1 µM)
- MIC (Escherichia coli [42]): 8 µg/mL (≈ 12.8 µM)
- MIC (Pseudomonas aeruginosa [43]): 32 µg/mL (≈ 51.1 µM)
- MIC (Escherichia coli [44]): 2 µg/mL
- MIC (Escherichia coli [45]): 8 µg/mL (≈ 12.8 µM)
Structure (SMILES): CC(C)C(O/N=C(\C(=O)N[C@@H]1C(=O)N(S(=O)(=O)O)[C@@H]1COS(=O)(=O)O)c1csc(N)n1)c1cc(=O)c(O)cn1O (stereo not given in full)
- Selectivity Index (Escherichia coli [8]): 4
- Selectivity Index (Pseudomonas aeruginosa [12]): 1
- Selectivity Index (Klebsiella pneumoniae [14]): 4
- Selectivity Index (Escherichia coli [16]): 2
- Selectivity Index (Escherichia coli [18]): 1
- Selectivity Index (Klebsiella pneumoniae [19]): 16
- Selectivity Index (Klebsiella pneumoniae [22]): 4
- Selectivity Index (Pseudomonas aeruginosa [27]): >2
- Selectivity Index (Escherichia coli [28]): 2
- Selectivity Index (Klebsiella pneumoniae [29]): 4
- Selectivity Index (Pseudomonas aeruginosa [30]): 1
- Selectivity Index (Klebsiella pneumoniae [33]): 8
- Selectivity Index (Escherichia coli [36]): 4
- Selectivity Index (Pseudomonas aeruginosa [37]): 1
- Selectivity Index (Pseudomonas aeruginosa [38]): 1
